Source: ChEMBL document CHEMBL5674889, “Enhanced JunD/RSK3 signalling due to loss of BRD4/FOXD3/miR-548d-3p axis determines BET inhibition resistance” (2020)
Calls of active or inactive are those of the source. The calls are words filed in the database; no cut-off is given here.

Assays:
BT-549 [1] = assay: Induction of apoptosis in human BT-549 cells in the presence of osimertinib at 1 uM by flow cytometry analysis; type: functional, cell-based
How it was run: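 Cells given JQ1 and/or osimertinib, then stained with Annexin V-FITC plus propidium iodide (10 min, room temperature, dark; 1 × 10^6 cells/ml in binding buffer after two PBS washes) and analysed by flow cytometry; one-way ANOVA.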

MDA-MB-231 [2] = assay: Effect on human RPS6KA2 transfected MDA-MB-231 cells by measuring luciferase activity at 20 uM by Luciferase reporter assay; type: functional, cell-based
MDA-MB-231 [3] = assay: Antiproliferative activity in human RPS6KA2 expressed in JUND knock-down MDA-MB-231 cells assessed as inhibition of cell growth at 1 uM by CCK-8 assay; type: functional, cell-based
BT-549 [4] = assay: Effect on JUND dependent RPS6KA2 transcription in human JUND-knockdown BT-549 cells assessed reduction in transcription level at 1 uM by ChIP-RT-PCR analysis; type: functional, cell-based
How it was run: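 ChIP-qPCR used ~1 × 10^6 cross-linked JUND-knockdown or control cells treated with DMSO or 1 μM for 6 h. Immunoprecipitated DNA was quantified by real-time PCR with primers specific to the RPS6KA2 enhancer. Non-specific primers downstream of the gene 3′ end served as control.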

MDA-MB-231 [5] = assay: Effect on human MDA-MB-231 cells assessed as EGFR protein expression at 1 uM by Western blot analysis; type: functional, cell-based
MDA-MB-231 [6] = assay: Effect on human MDA-MB-231 cells assessed as RSK3 […] expression at 1 uM for 24 hrs by Western blot analysis; type: functional, cell-based
MDA-MB-231 [7] = assay: Effect on induction of RPS6KA2 transcription in human MDA-MB-231 cells assessed as enhanced luciferase activity at 1 uM for 6 hrs by Luciferase reporter assay; type: functional, cell-based
How it was run: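 Control or JunD-shRNA BLBC cells were transfected with the RPS6KA2 enhancer luciferase reporter (FuGene 6, 24 h) and then treated with DMSO or JQ1 1 μM for 6 h. Dual-luciferase read-out given as fold induction over vector control. Three experiments in triplicate.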

BT-549 [8] = assay: Antiproliferative activity in human RPS6KA2-knockdown BT-549 cells assessed as inhibited cell growth at 1 uM for 48 hrs by CCK-8 assay; type: functional, cell-based
BT-549 [9] = assay: Antiproliferative activity in human JUND-overexpressing BT-549 cells assessed as tumor sphere formation at 1 uM by Tumor sphere assay; type: functional, cell-based
BT-549 [10] = assay: Effect on human JUND-overexpressing BT-549 cells assessed as RSK3 protein expression at 1 uM by Western blot analysis; type: functional, cell-based
How it was run: (§1)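 RSK3 and JunD were probed by western blot in JUND-knockdown or JUND-overexpressing stable clones and their controls, all selected with puromycin 1.0 μg/ml. Antibodies used at 1:1000.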

BT-549 [11] = assay: Effect on human JUND-knockdown BT-549 cells assessed as reduction of RSK3 protein expression at 1 uM by Western blot analysis; type: functional, cell-based; how it was run: as §1
MDA-MB-231 [12] = assay: Antiproliferative activity in human MDA-MB-231 cells assessed as inhibition of cell growth at 1 uM by CCK-8 assay; type: functional, cell-based
BT-549 [13] = assay: Effect on human BT-549 cells assessed as RSK3 protein expression at 1 uM for 24 hrs by Western blot analysis; type: functional, cell-based
How it was run: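 Western blot for RSK3 in MDA-MB-231 and BT549 cells treated with DMSO or 1 μM for 0, 12 and 24 h. Antibody used at 1:1000.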

MDA-MB-231 [14] = assay: Antitumor activity against human MDA-MB-231 cells xenografted in BALB/c nude mouse model assessed as reduction of tumor size in the presence of osimertinib at 35 mg/kg/day, sc administered every 2 days for 30 days; type: functional, organism-based; conditions: time 30.0 day
How it was run: (§2)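 MDA-MB-231 xenografts used 1 × 10^6 cells injected subcutaneously into female BALB/c nude mice (4–6 weeks). Animals were split into four groups (n = 7) at ~100 mm3: vehicle, osimertinib 10 mg/kg, 35 mg/kg agent, or the combination, each given every 2 days. Volume was measured by calliper as length × width²/2; tumours were weighed at end.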

MDA-MB-231 [15] = assay: Antiproliferative activity in human MDA-MB-231 cells assessed as cell growth in the presence of erlotinib at 1 uM by CellTiter-Glo luminescent cell viability assay; type: functional, cell-based
How it was run: (§3)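 BLBC cells seeded at 3000/well, adhered overnight, then exposed to JQ1 (1 μM) with or without an EGFR inhibitor (1 μM) for 48 h; control and RPS6KA2-shRNA clones tested. Viability by CellTiter-Glo luminescence, background-subtracted and normalized to DMSO-treated control; triplicates, mean ± SD, one-way ANOVA against JQ1 alone.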

BT-549 [16] = assay: Antiproliferative activity in human BT-549 cells assessed as cell growth in the presence of AZ5104 at 1 uM by CellTiter-Glo luminescent cell viability assay; type: functional, cell-based; how it was run: as §3
MDA-MB-231 [17] = assay: Induction of apoptosis in human MDA-MB-231 cells over expressing RSK3 assessed as early apoptotic cells at 1 uM by Annexin V-FITC flow cytometric analysis (reference value: 3.85%); type: functional
How it was run: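 Stable clones (vector, RSK3-overexpressing or RPS6KA2-knockdown) treated ± JQ1 1 μM. Cells washed twice in PBS, resuspended at 1 × 10^6 cells/ml in binding buffer, stained with Annexin V-FITC and propidium iodide for 10 min at room temperature in the dark, then read by flow cytometry. Three independent experiments; one-way ANOVA.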

MDA-MB-231 [18] = assay: Effect on human RPS6KA2-knockdown MDA-MB-231 cells assessed as RSK3 protein expression at 1 uM by Western blot analysis; type: functional, cell-based
HEK-293T = assay: Effect on human HEK293T cells transfected with FOXD3 assessed as decrease in luciferase activity at 1 uM for 6 hrs by Luciferase reporter assay; type: functional, cell-based
BT-549 [19] = assay: Antiproliferative activity in human BT-549 cells assessed as cell growth in the presence of miR-548d-3p at 1 uM by CCK-8 assay; type: functional, cell-based
How it was run: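 BLBC cells transfected with miR-548d-3p mimic or inhibitor, with or without JQ1; growth read by CCK-8 assay relative to DMSO-treated control, seeded at 3000/well. Triplicates, mean ± SD, one-way ANOVA.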

BT-549 [20] = assay: Effect on human BRD4-knockdown BT-549 assessed as decreased luciferase activity at 1 uM for 6 hrs by Luciferase reporter assay; type: functional, cell-based
MDA-MB-231 [21] = assay: Antitumor activity against human MDA-MB-231 cells xenografted in BALB/c nude mouse model assessed as reduction of tumor weight in the presence of osimertinib at 35 mg/kg/day, sc administered every 2 days for 30 days; type: functional, organism-based; conditions: time 30.0 day; how it was run: as §2
MDA-MB-231 [22] = assay: Effect on human JUND-overexpressing MDA-MB-231 cells assessed as RSK3 protein expression at 1 uM by Western blot analysis; type: functional, cell-based; how it was run: as §1
MDA-MB-231 [23] = assay: Antiproliferative activity in human JUND-knockdown MDA-MB-231 cells assessed as cell viability at 1 uM by CellTiter-Glo luminescent cell viability assay; type: functional, cell-based
How it was run: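 Stable JUND-knockdown (shRNA, puromycin 1.0 μg/ml selection) or JUND-overexpressing clones and vector controls, seeded 3000 cells/well and adhered overnight, then given DMSO or JQ1 (1 μM) for 48 h. Read-out CellTiter-Glo luminescence normalized to DMSO control; triplicates, mean ± SD, one-way ANOVA.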

MDA-MB-231 [24] = assay: Antiproliferative activity in human MDA-MB-231 cells assessed as cell growth inhibition for 48 hrs in the presence of […] at 1 uM by CCK-8 assay; type: functional, cell-based

Cc1sc2c(c1C)C(c1ccc(Cl)cc1)=N[C@@H](CC(=O)OC(C)(C)C)c1nnc(C)n1-2
Activity (BT-549 [1]): Active | Activity (MDA-MB-231 [2]): Active | Activity (MDA-MB-231 [3]): Active | Activity (BT-549 [4]): Active | Activity (MDA-MB-231 [5]): Active | Activity (MDA-MB-231 [6]): Active | Activity (MDA-MB-231 [7]): Active | Activity (BT-549 [8]): Active | Activity (BT-549 [9]): Active | Activity (BT-549 [10]): Active | Activity (BT-549 [11]): Active | Activity (MDA-MB-231 [12]): Active | Activity (BT-549 [13]): Active | Activity (MDA-MB-231 [14]): Active | Activity (MDA-MB-231 [15]): Active | Activity (BT-549 [16]): Active | Activity (MDA-MB-231 [17]): 7.14% | Activity (MDA-MB-231 [18]): Active | Activity (HEK-293T): Active | Activity (BT-549 [19]): Active | Activity (BT-549 [20]): Active | Activity (MDA-MB-231 [21]): Active | Activity (MDA-MB-231 [22]): Active | Activity (MDA-MB-231 [23]): Active | Activity (MDA-MB-231 [24]): Active
